# Reference: paper PMC7231973 (Neurobiology of Stress, 2019)
# Where two headings read alike, the source gives them in different places.
# Tests used:
# [1] = cited from earlier work
# [2] = rodents; ref Irwin et al., 2015; cited from earlier work
# human GABAAR α2β2γ2 = human GABAAR α2β2γ2 (Homo sapiens, UniProt P18507+P47869+P47870); experiment: Voltage-clamp, modulation of GABA EC10 response in Xenopus laevis oocytes; assay type: cell-based; details: maximum modulation of the GABA EC10 response, mean ± S.E.M. (n = 3)
# human GABAAR α4β3δ = human GABAAR α4β3δ (Homo sapiens, UniProt O14764+P28472+P48169); experiment: Voltage-clamp, modulation of GABA EC10 response in Xenopus laevis oocytes; assay type: cell-based; details: maximum modulation of the GABA EC10 response, mean ± S.E.M. (n = 3)
# Method in brief: (§1)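 Human GABAAR subtypes expressed in Xenopus laevis oocytes. The GABA EC10 (the concentration giving 10% of the maximal GABA response) was determined for each oocyte. Test compound was pre-applied for 30 s, then co-applied with EC10 GABA. Response = (I GABA EC10 + modulator / I GABA EC10) × 100, where I = current. Concentration-effect data were fitted to a four-parameter logistic equation.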
# human GABAAR α2β1γ2 [3] = target: T1, human GABAAR α2β1γ2 (Homo sapiens, UniProt P18505+P18507+P47869); experiment: Voltage-clamp, modulation of GABA EC10 response in Xenopus laevis oocytes; assay type: cell-based; details: maximum modulation of the GABA EC10 response, mean ± S.E.M. (n = 3)
# human GABAAR α1β2γ2 = human GABAAR α1β2γ2 (Homo sapiens, UniProt P14867+P18507+P47870); experiment: Voltage-clamp, modulation of GABA EC10 response in Xenopus laevis oocytes; assay type: cell-based; details: maximum modulation of the GABA EC10 response, mean ± S.E.M. (n = 3)
# Method in brief: as §1
# human GABAAR α1β1γ2 = human GABAAR α1β1γ2 (Homo sapiens, UniProt P14867+P18505+P18507); experiment: as above; assay type: cell-based; details: maximum modulation of the GABA EC10 response, mean ± S.E.M. (n = 3)
# Method in brief: as §1
# synaptic GABAARs = details: ref Wafford et al., 2009; Jensen et al., 2013; cited from earlier work
# hippocampal DGGNs = details: ref Modgil et al., 2017, cited from earlier work
# human GABAAR α2β1γ2 [4] = target: T1, human GABAAR α2β1γ2; details: value marked #, ref Hogenkamp et al. (2014) and Carter et al. (1997); cited from earlier work
# acute migraine = details: in vivo; cited from earlier work
# PPD = details: cited from earlier work
# GABAARs [5] = details: ref Parakala et al., 2019; cited from earlier work
# [6] = target: synaptic (α1β2γ2) GABAARs (Mus musculus, UniProt P22723+P62812+P63137); experiment: mIPSCs recorded from thalamic VB neurons in horizontal slice; assay type: cell-based; details: 1 μM, 10 min; VB neuron of P21 mouse, −70 mV
# Method in brief: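 GABAAR mIPSCs were recorded at −70 mV from thalamic VB neurons in horizontal slices from P21 mice. Recordings were made under control conditions and after 10 min of test compound at 1 μM. mIPSC decay was examined.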
# [7] = tested on: patients with moderate to severe major depressive disorder; details: oral treatment for 14 days; ref Gunduz-Bruce et al., 2019; cited from earlier work
# [8] = target: extrasynaptic (α4β2δ) GABAARs (Mus musculus, UniProt P22933+P63137+Q9D6F4); experiment: Tonic current; assay type: cell-based; details: 1 μM; VB neuron of P21 mouse; reversed by bicuculline 20 μM
# Method in brief: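 Holding current was taken from the same −70 mV VB neuron recordings in P21 mouse horizontal slices. All-points histograms of holding current were compared under control, after test compound (1 μM), and after co-application of bicuculline (20 μM).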
# rodent seizure models = details: ref Hogenkamp et al., 2014; cited from earlier work
# [9] = ref Harrison and Simmonds, 1984; cited from earlier work
# GABAARs [10] = details: ref Harrison and Simmonds, 1984; cited from earlier work
# traumatic brain injury = details: ref Wright et al., 2014, Skolnick et al.; cited from earlier work
# humans = details: 500 mg intravenously (iv.); ref Merryman et al., 1954; cited from earlier work
# Chain of human GABAAR α2β2γ2 (P47869 29-451): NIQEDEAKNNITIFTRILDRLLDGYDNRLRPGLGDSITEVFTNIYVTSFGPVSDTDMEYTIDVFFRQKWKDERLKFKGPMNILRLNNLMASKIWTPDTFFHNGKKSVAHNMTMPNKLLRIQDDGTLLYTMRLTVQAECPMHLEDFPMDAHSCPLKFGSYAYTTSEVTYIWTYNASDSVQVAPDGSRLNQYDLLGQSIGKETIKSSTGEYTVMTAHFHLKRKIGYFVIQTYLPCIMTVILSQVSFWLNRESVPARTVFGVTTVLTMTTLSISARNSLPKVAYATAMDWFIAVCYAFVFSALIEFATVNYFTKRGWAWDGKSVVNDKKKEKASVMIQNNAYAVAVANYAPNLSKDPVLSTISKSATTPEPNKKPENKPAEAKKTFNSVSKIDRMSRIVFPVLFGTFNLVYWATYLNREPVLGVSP
# Chain of human GABAAR α2β2γ2 (P47870 26-512): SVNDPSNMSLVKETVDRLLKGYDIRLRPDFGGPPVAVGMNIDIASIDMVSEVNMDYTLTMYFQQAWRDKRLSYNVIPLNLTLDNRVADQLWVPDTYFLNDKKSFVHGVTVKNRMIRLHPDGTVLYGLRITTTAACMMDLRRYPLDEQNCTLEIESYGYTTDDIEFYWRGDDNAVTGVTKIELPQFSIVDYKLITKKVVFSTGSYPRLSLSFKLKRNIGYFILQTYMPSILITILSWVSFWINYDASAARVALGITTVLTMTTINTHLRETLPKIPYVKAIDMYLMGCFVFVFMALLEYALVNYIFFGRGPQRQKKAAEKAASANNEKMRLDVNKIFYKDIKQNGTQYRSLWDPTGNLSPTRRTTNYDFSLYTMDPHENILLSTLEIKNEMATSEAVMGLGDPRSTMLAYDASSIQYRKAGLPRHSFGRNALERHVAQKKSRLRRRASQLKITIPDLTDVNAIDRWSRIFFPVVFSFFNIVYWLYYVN
# Chain of human GABAAR α2β2γ2 (P18507 40-475): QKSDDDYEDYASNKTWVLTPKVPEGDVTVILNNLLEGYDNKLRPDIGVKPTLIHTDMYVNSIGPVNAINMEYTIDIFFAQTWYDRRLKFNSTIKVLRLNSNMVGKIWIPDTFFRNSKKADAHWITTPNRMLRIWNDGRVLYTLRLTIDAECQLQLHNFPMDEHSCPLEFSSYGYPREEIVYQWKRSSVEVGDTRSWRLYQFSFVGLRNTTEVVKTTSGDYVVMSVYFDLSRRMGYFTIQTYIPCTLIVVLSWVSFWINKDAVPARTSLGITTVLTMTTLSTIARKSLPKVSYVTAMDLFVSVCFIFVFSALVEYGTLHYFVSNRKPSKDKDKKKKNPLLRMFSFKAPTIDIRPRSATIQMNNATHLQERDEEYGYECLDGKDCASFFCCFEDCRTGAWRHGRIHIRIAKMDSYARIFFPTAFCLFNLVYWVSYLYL
# T1 sequence (P47869 29-451): as the sequence (P47869 29-451) above
# T1 sequence (P18505 26-474): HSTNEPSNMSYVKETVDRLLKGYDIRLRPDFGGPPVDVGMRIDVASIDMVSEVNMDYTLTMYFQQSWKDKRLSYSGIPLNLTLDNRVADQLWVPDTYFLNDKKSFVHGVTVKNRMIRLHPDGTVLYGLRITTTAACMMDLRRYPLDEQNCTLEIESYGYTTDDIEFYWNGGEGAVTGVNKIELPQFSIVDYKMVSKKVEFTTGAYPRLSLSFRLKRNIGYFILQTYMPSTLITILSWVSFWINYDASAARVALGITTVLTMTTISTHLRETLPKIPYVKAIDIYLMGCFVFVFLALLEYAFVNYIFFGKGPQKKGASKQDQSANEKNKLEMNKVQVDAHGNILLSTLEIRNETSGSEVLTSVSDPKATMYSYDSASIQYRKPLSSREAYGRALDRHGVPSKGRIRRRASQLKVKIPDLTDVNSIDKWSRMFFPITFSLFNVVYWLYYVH
# T1 sequence (P18507 40-475): as the sequence (P18507 40-475) above
# Chain of human GABAAR α1β1γ2 (P14867 28-456): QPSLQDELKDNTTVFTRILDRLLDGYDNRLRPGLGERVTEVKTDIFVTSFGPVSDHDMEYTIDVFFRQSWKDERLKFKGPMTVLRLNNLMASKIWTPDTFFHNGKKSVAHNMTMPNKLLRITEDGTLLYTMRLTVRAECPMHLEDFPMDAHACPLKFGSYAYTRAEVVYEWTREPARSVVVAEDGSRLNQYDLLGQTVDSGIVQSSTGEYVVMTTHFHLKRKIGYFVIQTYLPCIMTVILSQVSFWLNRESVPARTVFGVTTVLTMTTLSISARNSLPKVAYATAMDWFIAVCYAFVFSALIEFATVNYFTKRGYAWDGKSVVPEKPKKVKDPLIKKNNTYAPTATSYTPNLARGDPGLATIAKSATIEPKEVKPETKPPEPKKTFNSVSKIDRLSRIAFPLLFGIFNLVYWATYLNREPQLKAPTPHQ
# Chain of human GABAAR α1β1γ2 (P18505 26-474): as the sequence (P18505 26-474) above
# Chain of human GABAAR α1β1γ2 (P18507 40-475): as the sequence (P18507 40-475) above
# Chain of human GABAAR α1β2γ2 (P14867 28-456): as the sequence (P14867 28-456) above
# Chain of human GABAAR α1β2γ2 (P47870 26-512): as the sequence (P47870 26-512) above
# Chain of human GABAAR α1β2γ2 (P18507 40-475): as the sequence (P18507 40-475) above
# Chain of human GABAAR α4β3δ (P48169 36-554): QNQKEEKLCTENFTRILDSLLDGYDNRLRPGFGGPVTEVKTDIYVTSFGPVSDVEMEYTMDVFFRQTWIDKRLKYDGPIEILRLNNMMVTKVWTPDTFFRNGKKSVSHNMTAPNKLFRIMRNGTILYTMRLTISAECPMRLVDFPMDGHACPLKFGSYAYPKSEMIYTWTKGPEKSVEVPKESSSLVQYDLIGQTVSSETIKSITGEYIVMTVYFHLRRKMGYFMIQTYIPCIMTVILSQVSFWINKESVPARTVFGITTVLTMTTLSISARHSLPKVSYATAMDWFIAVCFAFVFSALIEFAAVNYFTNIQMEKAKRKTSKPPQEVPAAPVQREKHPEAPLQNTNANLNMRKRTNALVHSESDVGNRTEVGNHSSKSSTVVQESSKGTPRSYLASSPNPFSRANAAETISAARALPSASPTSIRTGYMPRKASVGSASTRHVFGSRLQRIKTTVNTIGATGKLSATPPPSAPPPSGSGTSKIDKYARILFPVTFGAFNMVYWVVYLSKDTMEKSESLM
# Chain of human GABAAR α4β3δ (P28472 26-473): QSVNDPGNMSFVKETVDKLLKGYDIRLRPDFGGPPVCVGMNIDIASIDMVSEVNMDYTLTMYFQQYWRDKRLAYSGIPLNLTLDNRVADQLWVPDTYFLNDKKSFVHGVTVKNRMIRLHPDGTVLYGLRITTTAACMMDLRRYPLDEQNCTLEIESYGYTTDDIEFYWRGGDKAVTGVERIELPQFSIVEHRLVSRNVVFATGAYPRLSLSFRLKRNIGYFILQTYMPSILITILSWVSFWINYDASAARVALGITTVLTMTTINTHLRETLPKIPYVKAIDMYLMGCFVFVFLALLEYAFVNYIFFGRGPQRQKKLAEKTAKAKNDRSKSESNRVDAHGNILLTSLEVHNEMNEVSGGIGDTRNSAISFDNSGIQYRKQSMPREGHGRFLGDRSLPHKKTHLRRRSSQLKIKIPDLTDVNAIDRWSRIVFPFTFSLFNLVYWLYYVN
# Chain of human GABAAR α4β3δ (O14764 25-452): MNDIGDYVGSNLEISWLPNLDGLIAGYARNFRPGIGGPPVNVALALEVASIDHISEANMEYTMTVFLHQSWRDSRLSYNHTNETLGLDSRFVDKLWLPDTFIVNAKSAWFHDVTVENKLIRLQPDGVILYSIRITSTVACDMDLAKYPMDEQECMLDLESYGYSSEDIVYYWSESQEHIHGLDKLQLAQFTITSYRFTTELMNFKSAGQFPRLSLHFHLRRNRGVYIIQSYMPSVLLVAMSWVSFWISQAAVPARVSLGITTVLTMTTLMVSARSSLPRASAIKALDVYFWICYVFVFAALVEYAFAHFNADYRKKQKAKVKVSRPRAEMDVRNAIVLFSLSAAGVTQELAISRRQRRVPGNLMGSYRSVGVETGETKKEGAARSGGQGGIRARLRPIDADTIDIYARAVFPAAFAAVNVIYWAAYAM
# Chain of synaptic (α1β2γ2) GABAARs (P62812 28-455): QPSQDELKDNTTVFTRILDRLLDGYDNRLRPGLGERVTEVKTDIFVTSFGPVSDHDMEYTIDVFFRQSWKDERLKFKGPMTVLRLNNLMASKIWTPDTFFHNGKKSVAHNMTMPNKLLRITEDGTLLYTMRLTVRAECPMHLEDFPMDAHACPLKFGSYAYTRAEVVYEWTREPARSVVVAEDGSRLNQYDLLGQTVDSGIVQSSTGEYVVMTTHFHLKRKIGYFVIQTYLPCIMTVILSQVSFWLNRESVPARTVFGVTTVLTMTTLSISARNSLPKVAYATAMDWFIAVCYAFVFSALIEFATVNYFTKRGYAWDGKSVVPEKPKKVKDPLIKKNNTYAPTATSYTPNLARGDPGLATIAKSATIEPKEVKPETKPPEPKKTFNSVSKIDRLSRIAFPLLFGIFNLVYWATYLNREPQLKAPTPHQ
# Chain of synaptic (α1β2γ2) GABAARs (P63137 25-512 limits assumed): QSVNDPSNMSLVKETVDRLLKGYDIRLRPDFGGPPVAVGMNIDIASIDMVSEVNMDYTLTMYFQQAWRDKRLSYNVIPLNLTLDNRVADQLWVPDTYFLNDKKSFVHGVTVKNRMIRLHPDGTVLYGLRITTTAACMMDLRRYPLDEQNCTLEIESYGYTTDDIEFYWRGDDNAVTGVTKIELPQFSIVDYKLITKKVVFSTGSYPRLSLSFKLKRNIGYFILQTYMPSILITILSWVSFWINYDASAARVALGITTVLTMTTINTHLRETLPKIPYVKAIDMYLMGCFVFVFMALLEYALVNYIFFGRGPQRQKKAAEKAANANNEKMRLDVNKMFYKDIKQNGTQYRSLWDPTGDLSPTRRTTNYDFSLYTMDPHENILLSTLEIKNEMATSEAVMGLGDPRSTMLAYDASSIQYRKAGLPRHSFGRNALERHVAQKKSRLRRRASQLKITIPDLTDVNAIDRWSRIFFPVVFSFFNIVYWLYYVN
# Chain of synaptic (α1β2γ2) GABAARs (P22723 39-474): as the sequence (P18507 40-475) above
structure (smiles),measurement,setting,value
CCOC(=O)Nc1ccc(NCc2c(C)cc(C)cc2C)cc1N [AA29504],ratio of brain to plasma levels,"[1]; ref Hoestgaard-Jensen et al., 2010",favorable ratio of brain to plasma levels
"CC(=O)[C@H]1CC[C@H]2[C@@H]3CC[C@H]4C[C@H](O)CC[C@]4(C)[C@H]3CC[C@]12C [AlloP, 5α-pregnan-3α-ol-20-one]",brain concentration relative to that in plasma,[2],3 ×
same,Max Mod ± SEM,human GABAAR α2β2γ2,485 ± 257 % control
same,Max Mod ± SEM,human GABAAR α4β3δ,1401 ± 88 % control
same,Max Mod ± SEM,human GABAAR α2β1γ2 [3],878 ± 211 % control
same,Max Mod ± SEM,human GABAAR α1β2γ2,909 ± 68 % control
same,Max Mod ± SEM,human GABAAR α1β1γ2,817 ± 62 % control
O=C(Nc1c(-c2cccs2)nc2ccccn12)c1ccc(Cl)cc1 [DS2],CNS penetration,"[1]; ref Wafford et al., 2009, Jensen et al., 2013",poor CNS penetration
same,activity on synaptic GABAARs,synaptic GABAARs,no activity
"CC(=O)[C@H]1CC[C@H]2[C@@H]3CC[C@H]4C[C@](C)(O)CC[C@]4(C)[C@H]3CC[C@]12C [Ganaxolone, 3alpha-hydroxy-3beta-methyl-5alpha-pregnan-20-one]",sustained enhancement of tonic conductance,hippocampal DGGNs; in contrast to allopregnanolone,did not produce a sustained enhancement
same,acute effect on tonic current,hippocampal DGGNs,acutely increased the tonic current
same,Max Mod ± SEM,human GABAAR α2β2γ2,646 ± 254 % control
same,Max Mod ± SEM,human GABAAR α4β3δ,1710 ± 534 % control
same,Max Mod ± SEM,human GABAAR α2β1γ2 [4],700 ± 50^# % control
same,"outcome in phase II trials, acute migraine",acute migraine,failed to demonstrate efficacy
same,"outcome in PPD, preliminary findings","PPD; oral (p.o) dose of 1175 mg once per day for 28 days, ref trade press",not meeting primary endpoints
same,Max Mod ± SEM,human GABAAR α1β2γ2,1151 ± 367 % control
same,Max Mod ± SEM,human GABAAR α1β1γ2,1006 ± 241 % control
C=C[C@]12CCC(=O)C=C1CC[C@H]1[C@@H]3CC[C@H](C(C)=O)[C@@]3(C)CC[C@@H]12 [ORG OD 02-0],direct interaction with GABAARs,GABAARs [5],no direct interaction with GABAARs
"C[C@@]1(O)CC[C@H]2[C@H](CC[C@@H]3[C@@H]2CC[C@]2(C)[C@@H](C(=O)Cn4cc(C#N)cn4)CC[C@@H]32)C1 [SAGE-217, 3alpha-Hydroxy-3beta-methyl-21-(4-cyano-1H-pyrazol-1’-yl)-19-nor-5beta-pregnan-20-one]",Max Mod ± SEM,human GABAAR α2β2γ2,1355 ± 173 % control
same,duration of miniature inhibitory postsynaptic currents (mIPSCs),[6],greatly prolong
same,Max Mod ± SEM,human GABAAR α4β3δ,783 ± 122 % control
same,depressive symptoms,[7],effective in reducing depressive symptoms
same,main side effects,[7],dizziness and somnolence/sedation
same,Max Mod ± SEM,human GABAAR α2β1γ2 [3],851 ± 93 % control
same,tonic current,[8],enhance the tonic current
same,outcome of phase II study,"PPD; 30 mg p.o. once a day for 14 days, reported by Sage",positive results
same,Max Mod ± SEM,human GABAAR α1β2γ2,823 ± 353 % control
same,Max Mod ± SEM,human GABAAR α1β1γ2,488 ± 33 % control
"C[C@@]1(O)CC[C@@]2(C)[C@@H](CC[C@@H]3[C@@H]2CC[C@]2(C)[C@@H](c4cc(CO)on4)CC[C@@H]32)C1 [UCI-50027, 3-[3α-hydroxy-3β-methyl-5α-androstan-17β-yl]-5-(hydroxymethyl)isoxazole]",Max Mod ± SEM,human GABAAR α2β2γ2,595 ± 176 % control
same,Max Mod ± SEM,human GABAAR α4β3δ,919 ± 229 % control
same,anticonvulsant/anxiolytic therapeutic index,rodent seizure models,greater anticonvulsant/anxiolytic therapeutic index than ganaxolone
same,Max Mod ± SEM,human GABAAR α2β1γ2 [3],277 ± 47 % control
same,Max Mod ± SEM,human GABAAR α1β2γ2,587 ± 91 % control
same,Max Mod ± SEM,human GABAAR α1β1γ2,472 ± 84 % control
CC(=O)[C@H]1CC[C@H]2[C@@H]3CC[C@H]4C[C@@H](O)CC[C@]4(C)[C@H]3C(=O)C[C@]12C [betaxalone],behavioural effect,[9],behaviourally inert
same,effect on GABAARs,GABAARs [10],no effect
CC(=O)[C@H]1CC[C@H]2[C@@H]3CCC4=CC(=O)CC[C@]4(C)[C@H]3CC[C@]12C [progesterone],"outcome in phase III trials, moderate to severe traumatic brain injury",traumatic brain injury,failed to meet primary criteria
same,effect in humans,humans,anesthetic effect
